SUMO1 PPI mod = modulators of SUMO1 protein-protein interactions, primary screen, biochemical, uHTS; AID 602429, 2012; 360,000 tested, 0.33% active; SUMO1 binding to a labelled peptide, TR-FRET, 1 h; inhibition, % at 20 µM; Small ubiquitin-related modifier 1 (Homo sapiens), P63165; in the data active means inhibition above about 37%
Scp1 inh = Scp-1 phosphatase inhibitors, primary screen, biochemical, colorimetric, uHTS | Recombinant Scp1, phosphopeptide, malachite green phosphate absorbance | inhibition, % at 20 µM | 340,000 tested, 0.88% active;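 active means inhibition above about 50% at 20 µM, limit read from the data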;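 further: plate controls were DMSO wells with enzyme for no effect and wells lacking enzyme for full effect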
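Test system: SCP-1 phosphatase catalytic domain, residues 76-261; measured by: colorimetric phosphate reagent with accelerator and stabiliser, absorbance at 630 nm; timing: enzyme reaction 45 min at room temperature, colour 5 min, stabilisation 30 min; also added: Phosphorylated 17-residue peptide substrate; compound dosing: one concentration, 20 µM, with 1.0% DMSO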
LMPTP inh = LMPTP phosphatase inhibitors, primary screen, biochemical, fluorescence intensity, uHTS | recombinant LMPTP-A, OMFP fluorogenic substrate | inhibition, % at 20 µM | 360,000 tested, 0.22% active;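 active means compounds that cut the enzyme signal by at least half of the control window in the single-dose screen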;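 further: plate controls were DMSO wells with enzyme plus substrate for no effect and substrate without enzyme for full effect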
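material = LMPTP-A | quantity = 0.625 nM enzyme | reagent = OMFP substrate, 400 µM final | buffer or medium = Bis-Tris pH 6.0, DTT, detergent | detection = endpoint fluorescence intensity from OMFP dephosphorylation | dosing = single 20 µM dose | read-out basis = % inhibition relative to no-enzyme and uninhibited control wells | control set = no-enzyme and uninhibited controls | timing = 50 min at room temperature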
FAS-TE inh = FAS thioesterase domain inhibitors, primary screen, biochemical, fluorescence intensity, uHTS; Fatty acid synthase (Homo sapiens), P49327; recombinant FAS-TE, OMFH fluorogenic substrate, fluorescence endpoint; 360,000 tested, 0.67% active; inhibition, % at 15 µM;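 active means compounds whose normalised, plate-corrected inhibition of enzyme fluorescence in the single-dose primary screen is 50% or more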;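 further: 0% = DMSO with enzyme and 100% = substrate without enzyme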
STEP block = STEP phosphatase inhibitors, primary screen, biochemical, fluorescence intensity, uHTS | Tyrosine-protein phosphatase non-receptor type 5 (Homo sapiens), P54829 | recombinant STEP, OMFP fluorogenic substrate | inhibition, % at 20 µM | 360,000 tested, 0.25% active;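 active means inhibition at 20 µM, scaled per plate between control wells, above about 37%, limit read from the data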;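 further: 0% = DMSO with enzyme and substrate and 100% = substrate only without enzyme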
Target sequence (P54829 whole entry, looked up): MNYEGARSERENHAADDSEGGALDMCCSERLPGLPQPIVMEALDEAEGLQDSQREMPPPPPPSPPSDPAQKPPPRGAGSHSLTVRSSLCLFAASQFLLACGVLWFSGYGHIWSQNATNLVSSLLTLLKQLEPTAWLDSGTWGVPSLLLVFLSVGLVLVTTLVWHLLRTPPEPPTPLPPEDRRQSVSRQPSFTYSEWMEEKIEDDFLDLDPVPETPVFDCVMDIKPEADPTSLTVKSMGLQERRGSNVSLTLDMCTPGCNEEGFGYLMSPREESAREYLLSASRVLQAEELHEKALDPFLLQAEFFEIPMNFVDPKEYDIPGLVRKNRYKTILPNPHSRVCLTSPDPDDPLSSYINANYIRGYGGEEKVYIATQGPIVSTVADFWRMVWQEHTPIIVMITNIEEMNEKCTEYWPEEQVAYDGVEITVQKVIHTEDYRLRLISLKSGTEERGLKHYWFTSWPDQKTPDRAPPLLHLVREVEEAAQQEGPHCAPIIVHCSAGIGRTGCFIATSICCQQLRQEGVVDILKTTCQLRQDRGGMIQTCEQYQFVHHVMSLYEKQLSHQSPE
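Test system: STEP tyrosine phosphatase / Reagent: OMFP at 25 µM / Doses: 20 µM, 1% DMSO / Read-out: percent inhibition scaled to no-enzyme and uninhibited-enzyme controls, plate-pattern corrected / Detection: FITC-channel fluorescence of OMFP product / Medium: Bis-Tris buffer pH 6.0, 2.5 mM DTT, 0.005% Tween 20 / Schedule: 20 min at room temperature, dark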
Scp-1 conf = Scp-1 phosphatase inhibitors, retest, confirmation, biochemical, colorimetric, single concentration; shares compounds with Scp1 inh; recombinant SCP-1 catalytic domain, phosphate release, malachite green absorbance; inhibition, % at 20 µM; 2,500 tested, 61% active;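 further: plate controls were DMSO with enzyme for no effect and buffer wells lacking enzyme for full effect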
MG interference = colorimetric readout interference by compounds, confirmation, artefact control for Scp-1 inhibitor project, biochemical, single concentration; Colorimetric interference counterscreen, malachite green absorbance 630 nm; 2,500 tested, under 10 active; shares compounds with Scp1 inh; apparent inhibition (interference), % at 20 µM;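 further: compounds added after enzyme reaction finished so only phosphate colour detection is probed; plate controls were DMSO wells with completed Scp-1 reaction for no effect and substrate wells lacking enzyme for full effect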
Scp-1 Tm shift = Scp-1 binding by thermal shift, confirmation, orthogonal assay for Scp-1 inhibitor project, biophysical, differential scanning fluorimetry; AID 540329, 2011; 1,500 tested, 25% active; Recombinant SCP1, Sypro Orange thermal shift Tm; shares compounds with Scp1 inh; thermal shift relative to vanadate control, % at 40 µM;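 active means substances whose mean melting-temperature shift, as a percentage of the reference inhibitor's shift, reaches about 5.3%, limit read from the data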;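 further: 0% = Tm of DMSO wells and 100% = Tm with sodium orthovanadate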
* = called active by the depositor; / = not tested or not shown. Compounds with a hit are over-represented: about 1.9% of the library has one in this group of screens.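 How the source made its calls, unless noted: active means inhibition of at least 30% at 20 µM; inactive means the rest.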

SMILES | SUMO1 PPI mod | Scp1 inh | LMPTP inh | FAS-TE inh | STEP block | Scp-1 conf | MG interference | others
COc1cccc(NC(=O)C(=O)NCCC2CCCCN2S(=O)(=O)c2cccs2)c1 (configuration not stated) | 3 | -5 | 2 | 20 | 0 | / | /
Cc1cccc2cc(/C=N/NC(=O)c3ccccc3O)c(Cl)nc12 | 2 | 95* | 12 | 8 | 4 | 73* | -19 | Scp-1 Tm shift=4
CCCn1c(CN2CCN(C(=O)c3ccco3)CC2)nc2cc(S(=O)(=O)N(C)C)ccc21 | -3 | 51* | 0 | -8 | 1 | -8 | -13
Nc1nc(SCC(=O)Nc2ccc(Cl)cc2)[nH]c(=O)c1-c1ccccc1 | 6 | -7 | 0 | 0 | -1 | / | /
COC(=O)c1cccc(N2CCCC2=O)c1 | 3 | 1 | -2 | -10 | -1 | / | /
CC(C)C(=O)N1CCC1(C)C(=O)Nc1ccc2[nH]ccc2c1 (configuration not stated) | 7 | / | -2 | -14 | -2 | / | /
CCOC(=O)[C@]12CCCC=C1N(CCC1=CCCCC1)C(=O)[C@H](CC(=O)NCC1CCCCC1)C2 | 1 | / | 4 | / | / | / | /
Cc1cc(C=O)c(C)n1-c1cccc(C(=O)O)c1 | 0 | 53* | -1 | -3 | 4 | 52* | -13 | Scp-1 Tm shift=-4
Cc1ccc(C(=O)O)cc1-c1ccc(/C=C2\SC(=O)N(CC(=O)Nc3ccccc3)C2=O)o1 | 10 | 73* | 47 | 5 | 5 | 84* | -13 | Scp-1 Tm shift=10*
COc1ccc2[nH]c3c(c2c1)CCN1C(=O)C(CC(=O)NCc2ccc(OC)c(OC)c2)C[C@H](C(=O)N2CCOCC2)[C@@]31CCC1CCCC1 (some centres not stated) | -1 | -4 | 0 | 43 | 0 | / | /
Fc1ccc(-[n+]2nc(Nc3ccccc3)sc2-c2c(Cl)cccc2Cl)cc1 | -7 | 1 | 4 | -136 | -1 | / | /
Cc1c(C(=O)N(C)Cc2ccc(F)cc2)sc(=O)n1Cc1ccc(Cl)c(Cl)c1 | -2 | / | 1 | 27 | 0 | / | /
COc1ccc(CNC(=O)CSc2nnc3c(n2)[nH]c2ccc(OC)cc23)cc1 | 3 | 65* | 5 | -11 | 7 | 70* | -9 | Scp-1 Tm shift=-3
COc1ccc(S(=O)(=O)N2CCOCC2)cc1NC(=O)c1cccc(-n2cccc2)c1 | 23 | 58* | 13 | 10 | 0 | -7 | -18
O=C(c1cc2nc(-c3ccc(F)cc3)cc(C(F)(F)F)n2n1)N1CCOCC1 | -3 | 53* | -3 | -2 | -2 | -14 | -9
COc1ccc(OC)c2sc(N(CCN(C)C)C(=O)c3cc(Cl)sc3Cl)nc12 | 3 | 9 | 8 | 18 | -3 | / | /
CSc1ccc(/C=N/NC(=O)c2ccc(C)c(C)c2)cc1 | 0 | 83* | 13 | -3 | 5 | 59* | -11 | Scp-1 Tm shift=-21
S=c1[nH]nc(COc2ccccc2)n1-c1ccc(Cl)cc1 | 4 | 51* | 0 | -1 | -4 | 3 | -10
C[C@H](CO)N1C[C@H](C)[C@@H](CN(C)C(=O)Nc2ccc(C(F)(F)F)cc2)Oc2c(NC(=O)c3ccncc3)cccc2C1=O | -5 | 88* | -1 | 3 | 0 | -3 | -15
COc1cc(/C=C(/C#N)C(=O)Nc2ccccc2)ccc1OCc1ccc(C(=O)O)cc1 | 8 | 82* | 17 | -3 | 27 | 58* | -22 | Scp-1 Tm shift=3
Cc1ccc(C)c(-n2c(-c3csc(C)c3C)n[nH]c2=S)c1 | -2 | -5 | 0 | -3 | -2 | / | /

High-throughput results (PubChem)
